According to ChEMBL document CHEMBL4689842, “EUbOPEN Chemogenomics Library wave 1” (2021):

Test system: Fibroblast
Test: Multiplex assay against human fibroblast
Type: toxicity, cell-based
Outline: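 Phenotypes for tubulin, mitochondrial mass and membrane permeability are expressed as per cents of healthy-nucleus cells. Cells were stained live at seeding with Hoechst33342, BioTracker Green Microtubule Cytoskeleton Dye, MitoTracker Red and Annexin V Alexa Fluor 680, then imaged after compound addition on a CQ1 microscope at 37°C and 5% CO2. Machine-learning gating in CellPathfinder separated Hoechst high-intensity objects from normal cells, divided normal cells by nuclear state (healthy, pyknosed, fragmented) and divided pyknosed cells into mitotic or apoptotic.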

[1] = 12 h, 1 µM, compound concentration 1 uM, replicate 1
[2] = 12 h, 1 µM, compound concentration 1 uM, replicate 2
[3] = 12 h, 10 µM, compound concentration 10 uM, replicate 1
[4] = 12 h, 10 µM, compound concentration 10 uM, replicate 2
[5] = 24 h, 1 µM, compound concentration 1 uM, replicate 1
[6] = 24 h, 1 µM, compound concentration 1 uM, replicate 2
[7] = 24 h, 10 µM, compound concentration 10 uM, replicate 1
[8] = 24 h, 10 µM, compound concentration 10 uM, replicate 2
[9] = 48 h, 1 µM, compound concentration 1 uM, replicate 1
[10] = 48 h, 1 µM, compound concentration 1 uM, replicate 2
[11] = 48 h, 10 µM, compound concentration 10 uM, replicate 1
[12] = 48 h, 10 µM, compound concentration 10 uM, replicate 2

**Q.** Which results are given for N#Cc1cccc(C(=O)Nc2cc(-c3ccccc3)nn2-c2ccccc2)c1?
**A.** Population Apoptotic (%) [1]: 66%; Population Fragmented Nuclei (%) [1]: 21%; Population Healthy Nuclei (%) [1]: 48%; Population Hoechst High Intensity Objects (%) [1]: 11%; Population Membrane Permeable-Phenotype (%) [1]: 22%; Population Mitochondria Different-Phenotype (%) [1]: 6%; Population Mitotic Cells (%) [1]: 34%; Population Normal (%) [1]: 88%; Population Pyknosed Nuclei (%) [1]: 30%; Population Tubulin-Different-Phenotype (%) [1]: 48%; Total Cell Count [1]: 186; Population Apoptotic (%) [2]: 16%; Population Fragmented Nuclei (%) [2]: 5%; Population Healthy Nuclei (%) [2]: 84%; Population Hoechst High Intensity Objects (%) [2]: 3%; Population Membrane Permeable-Phenotype (%) [2]: 6%; Population Mitochondria Different-Phenotype (%) [2]: 8%; Population Mitotic Cells (%) [2]: 83%; Population Normal (%) [2]: 96%; Population Pyknosed Nuclei (%) [2]: 10%; Population Tubulin-Different-Phenotype (%) [2]: 16%; Total Cell Count [2]: 59; Population Apoptotic (%) [3]: 50%; Population Fragmented Nuclei (%) [3]: 15%; Population Healthy Nuclei (%) [3]: 42%; Population Hoechst High Intensity Objects (%) [3]: 8%; Population Membrane Permeable-Phenotype (%) [3]: 23%; Population Mitochondria Different-Phenotype (%) [3]: 15%; Population Mitotic Cells (%) [3]: 50%; Population Normal (%) [3]: 91%; Population Pyknosed Nuclei (%) [3]: 42%; Population Tubulin-Different-Phenotype (%) [3]: 82%; Total Cell Count [3]: 134; Population Apoptotic (%) [4]: 45%; Population Fragmented Nuclei (%) [4]: 9%; Population Healthy Nuclei (%) [4]: 60%; Population Hoechst High Intensity Objects (%) [4]: 9%; Population Membrane Permeable-Phenotype (%) [4]: 15%; Population Mitochondria Different-Phenotype (%) [4]: 84%; Population Mitotic Cells (%) [4]: 55%; Population Normal (%) [4]: 90%; Population Pyknosed Nuclei (%) [4]: 30%; Population Tubulin-Different-Phenotype (%) [4]: 97%; Total Cell Count [4]: 72; Population Apoptotic (%) [5]: 47%; Population Fragmented Nuclei (%) [5]: 17%; Population Healthy Nuclei (%) [5]: 49%; Population Hoechst High Intensity Objects (%) [5]: 8%; Population Membrane Permeable-Phenotype (%) [5]: 34%; Population Mitochondria Different-Phenotype (%) [5]: 6%; Population Mitotic Cells (%) [5]: 52%; Population Normal (%) [5]: 91%; Population Pyknosed Nuclei (%) [5]: 33%; Population Tubulin-Different-Phenotype (%) [5]: 69%; Total Cell Count [5]: 180; Population Apoptotic (%) [6]: 14%; Population Fragmented Nuclei (%) [6]: 3%; Population Healthy Nuclei (%) [6]: 86%; Population Hoechst High Intensity Objects (%) [6]: 4%; Population Membrane Permeable-Phenotype (%) [6]: 1%; Population Mitochondria Different-Phenotype (%) [6]: 8%; Population Mitotic Cells (%) [6]: 85%; Population Normal (%) [6]: 95%; Population Pyknosed Nuclei (%) [6]: 10%; Population Tubulin-Different-Phenotype (%) [6]: 7%; Total Cell Count [6]: 68; Population Apoptotic (%) [7]: 45%; Population Fragmented Nuclei (%) [7]: 20%; Population Healthy Nuclei (%) [7]: 39%; Population Hoechst High Intensity Objects (%) [7]: 6%; Population Membrane Permeable-Phenotype (%) [7]: 36%; Population Mitochondria Different-Phenotype (%) [7]: 4%; Population Mitotic Cells (%) [7]: 54%; Population Normal (%) [7]: 93%; Population Pyknosed Nuclei (%) [7]: 39%; Population Tubulin-Different-Phenotype (%) [7]: 93%; Total Cell Count [7]: 119; Population Apoptotic (%) [8]: 42%; Population Fragmented Nuclei (%) [8]: 9%; Population Healthy Nuclei (%) [8]: 67%; Population Membrane Permeable-Phenotype (%) [8]: 30%; Population Mitochondria Different-Phenotype (%) [8]: 71%; Population Mitotic Cells (%) [8]: 57%; Population Pyknosed Nuclei (%) [8]: 22%; Population Tubulin-Different-Phenotype (%) [8]: 95%; Total Cell Count [8]: 66; Population Apoptotic (%) [9]: 57%; Population Fragmented Nuclei (%) [9]: 31%; Population Healthy Nuclei (%) [9]: 44%; Population Hoechst High Intensity Objects (%) [9]: 12%; Population Membrane Permeable-Phenotype (%) [9]: 26%; Population Mitochondria Different-Phenotype (%) [9]: 3%; Population Mitotic Cells (%) [9]: 42%; Population Normal (%) [9]: 87%; Population Pyknosed Nuclei (%) [9]: 24%; Population Tubulin-Different-Phenotype (%) [9]: 50%; Total Cell Count [9]: 166; Population Apoptotic (%) [10]: 0%; Population Fragmented Nuclei (%) [10]: 28%; Population Healthy Nuclei (%) [10]: 69%; Population Hoechst High Intensity Objects (%) [10]: 8%; Population Membrane Permeable-Phenotype (%) [10]: 12%; Population Mitochondria Different-Phenotype (%) [10]: 5%; Population Mitotic Cells (%) [10]: 100%; Population Normal (%) [10]: 91%; Population Pyknosed Nuclei (%) [10]: 1%; Population Tubulin-Different-Phenotype (%) [10]: 57%; Total Cell Count [10]: 112; Population Apoptotic (%) [11]: 41%; Population Fragmented Nuclei (%) [11]: 30%; Population Healthy Nuclei (%) [11]: 40%; Population Hoechst High Intensity Objects (%) [11]: 12%; Population Membrane Permeable-Phenotype (%) [11]: 28%; Population Mitochondria Different-Phenotype (%) [11]: 4%; Population Mitotic Cells (%) [11]: 58%; Population Normal (%) [11]: 87%; Population Pyknosed Nuclei (%) [11]: 28%; Population Tubulin-Different-Phenotype (%) [11]: 95%; Total Cell Count [11]: 126; Population Apoptotic (%) [12]: 23%; Population Fragmented Nuclei (%) [12]: 45%; Population Healthy Nuclei (%) [12]: 45%; Population Hoechst High Intensity Objects (%) [12]: 34%; Population Membrane Permeable-Phenotype (%) [12]: 25%; Population Mitochondria Different-Phenotype (%) [12]: 1%; Population Mitotic Cells (%) [12]: 76%; Population Normal (%) [12]: 65%; Population Pyknosed Nuclei (%) [12]: 9%; Total Cell Count [12]: 214

**Q.** What does the source list for CC[C@@H]1C(=O)N(C)c2cnc(Nc3ccc(C(=O)NC4CCN(C)CC4)cc3OC)nc2N1C1CCCC1 [BI-2536]?
**A.** Population Apoptotic (%) [1]: 82%; Population Fragmented Nuclei (%) [1]: 37%; Population Healthy Nuclei (%) [1]: 51%; Population Hoechst High Intensity Objects (%) [1]: 13%; Population Membrane Permeable-Phenotype (%) [1]: 6%; Population Mitotic Cells (%) [1]: 17%; Population Normal (%) [1]: 86%; Population Pyknosed Nuclei (%) [1]: 11%; Population Tubulin-Different-Phenotype (%) [1]: 10%; Total Cell Count [1]: 236; Population Apoptotic (%) [2]: 100%; Population Fragmented Nuclei (%) [2]: 60%; Population Healthy Nuclei (%) [2]: 35%; Population Hoechst High Intensity Objects (%) [2]: 51%; Population Membrane Permeable-Phenotype (%) [2]: 0%; Population Mitochondria Different-Phenotype (%) [2]: 5%; Population Mitotic Cells (%) [2]: 0%; Population Normal (%) [2]: 48%; Population Pyknosed Nuclei (%) [2]: 4%; Population Tubulin-Different-Phenotype (%) [2]: 0%; Total Cell Count [2]: 98; Population Fragmented Nuclei (%) [3]: 38%; Population Healthy Nuclei (%) [3]: 50%; Population Hoechst High Intensity Objects (%) [3]: 22%; Population Membrane Permeable-Phenotype (%) [3]: 2%; Population Mitochondria Different-Phenotype (%) [3]: 7%; Population Mitotic Cells (%) [3]: 19%; Population Normal (%) [3]: 77%; Population Pyknosed Nuclei (%) [3]: 11%; Population Tubulin-Different-Phenotype (%) [3]: 31%; Total Cell Count [3]: 347; Population Apoptotic (%) [4]: 80%; Population Fragmented Nuclei (%) [4]: 50%; Population Healthy Nuclei (%) [4]: 41%; Population Hoechst High Intensity Objects (%) [4]: 26%; Population Membrane Permeable-Phenotype (%) [4]: 3%; Population Mitochondria Different-Phenotype (%) [4]: 25%; Population Mitotic Cells (%) [4]: 20%; Population Normal (%) [4]: 73%; Population Pyknosed Nuclei (%) [4]: 7%; Population Tubulin-Different-Phenotype (%) [4]: 62%; Total Cell Count [4]: 89; Population Apoptotic (%) [5]: 80%; Population Fragmented Nuclei (%) [5]: 33%; Population Healthy Nuclei (%) [5]: 53%; Population Hoechst High Intensity Objects (%) [5]: 18%; Population Membrane Permeable-Phenotype (%) [5]: 3%; Population Mitochondria Different-Phenotype (%) [5]: 8%; Population Mitotic Cells (%) [5]: 20%; Population Normal (%) [5]: 81%; Population Pyknosed Nuclei (%) [5]: 13%; Population Tubulin-Different-Phenotype (%) [5]: 6%; Total Cell Count [5]: 225; Population Apoptotic (%) [6]: 100%; Population Fragmented Nuclei (%) [6]: 59%; Population Healthy Nuclei (%) [6]: 38%; Population Hoechst High Intensity Objects (%) [6]: 48%; Population Membrane Permeable-Phenotype (%) [6]: 5%; Population Mitochondria Different-Phenotype (%) [6]: 0%; Population Mitotic Cells (%) [6]: 0%; Population Normal (%) [6]: 51%; Population Pyknosed Nuclei (%) [6]: 2%; Population Tubulin-Different-Phenotype (%) [6]: 11%; Total Cell Count [6]: 92; Population Apoptotic (%) [7]: 75%; Population Fragmented Nuclei (%) [7]: 35%; Population Healthy Nuclei (%) [7]: 55%; Population Hoechst High Intensity Objects (%) [7]: 36%; Population Membrane Permeable-Phenotype (%) [7]: 1%; Population Mitochondria Different-Phenotype (%) [7]: 21%; Population Mitotic Cells (%) [7]: 25%; Population Normal (%) [7]: 63%; Population Pyknosed Nuclei (%) [7]: 10%; Population Tubulin-Different-Phenotype (%) [7]: 21%; Total Cell Count [7]: 376; Population Apoptotic (%) [8]: 100%; Population Fragmented Nuclei (%) [8]: 57%; Population Healthy Nuclei (%) [8]: 28%; Population Hoechst High Intensity Objects (%) [8]: 35%; Population Membrane Permeable-Phenotype (%) [8]: 0%; Population Mitochondria Different-Phenotype (%) [8]: 35%; Population Mitotic Cells (%) [8]: 0%; Population Normal (%) [8]: 64%; Population Pyknosed Nuclei (%) [8]: 14%; Population Tubulin-Different-Phenotype (%) [8]: 57%; Total Cell Count [8]: 76
